# Experimental data from ChEMBL document CHEMBL1134348, “Novel glucocorticoid antedrugs possessing a 17beta-(gamma-lactone) ring” (J Med Chem, 2001).
# Tests used:
# [1] = % stability in human plasma after 10 minutes.; assay type: ADME, organism-based; details: plasma, read-out: Stability
# Procedure, shortened: (§1)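 Pooled heparinized plasma from 4 volunteers was incubated at 37 °C with test compound at a final concentration of 30 ug/mL, with DMSO-only controls. The reaction was stopped with 2 M citric acid at 10 and 60 min, with a zero-time sample. Supernatants were analysed by reversed-phase HPLC at 240 nm against an internal standard, in duplicate, and reported as % compound remaining.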
# [2] = % stability in human plasma after 60 minutes.; assay type: ADME, organism-based; details: plasma, read-out: Stability; procedure, shortened: as §1
# [3] = % stability in krebs buffer after 60 minutes.; assay type: physicochemical; details: Krebs buffer; read-out: Stability
# Procedure, shortened: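 Test compound, at a final concentration of 30 ug/mL, was spiked into Krebs buffer at 37 °C for 60 min, then quenched with 2 M citric acid. Supernatant was analysed by reversed-phase HPLC with UV detection at 240 nm and an internal standard, in duplicate. The read-out was % compound remaining.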
# [4] = half life in human plasma.; assay type: ADME, organism-based
# Procedure, shortened: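 Pooled heparinised plasma from 4 volunteers, stored at −20 °C; compound spiked to final 30 ug/mL at 37 °C. Half-life taken from additional time points in this incubation; reaction stopped with 2 M citric acid, samples frozen overnight and centrifuged. Supernatant analysed by reverse-phase HPLC with UV at 240 nm, internal standard dexamethasone or hydrocortisone; duplicates.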
# Rattus norvegicus [5] = test: Inhibition of rat ear edema as percentage change in mean weight (44.05+/-1.18 mg) from control group of 55.67+/-1.22 mg at 100 ug dose; assay type: functional
# Rattus norvegicus [6] = test: Inhibition of rat ear edema as percentage change in mean weight (50.65 +/- 1.18 mg) from control group of 55.67+/-1.22 mg at 25 ug dose; assay type: functional
# Rattus norvegicus [7] = test: Inhibition of rat ear edema as percentage change in mean weight (54.86 +/- 1.35 mg) from control group of 55.67+/-1.22 mg at 6.25 ug dose; assay type: functional
# Rattus norvegicus [8] = test: Inhibition of rat ear edema as percentage change in mean weight (56.03 +/- 1.41 mg) from control group of 55.67+/-1.22 mg at 1.56 ug dose; assay type: functional
smiles,measurement,setting,value
CC1(C)O[C@@H]2CC3C4C[C@H](F)C5=CC(=O)C=C[C@]5(C)[C@@]4(F)[C@@H](O)C[C@]3(C)[C@]2(SC2CCOC2=O)O1 (stereo partly drawn),remaining at 10 min,[1],24%
same,remaining at 1 h,[2],0%
same,remaining at 1 h,[3],74%
same,half-life,[4],4 min
same,Decrease,Rattus norvegicus [5],20.9%
same,Decrease,Rattus norvegicus [6],9.01%
same,Decrease,Rattus norvegicus [7],1.46%
same,Decrease,Rattus norvegicus [8],0%
